# Compound activity from PubChem.
# STAT1 act: STAT1 signaling activators, primary screen, cell-based, HTS, luciferase reporter; NIH 3T3 STAT1-luciferase reporter, IFN-gamma, luminescence; 100% = IFN-gamma alone, no compound; activation (% of control), % at 5.5 µM; actives 2.6% (n = 200,000);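 active = activation above the screen-wide mean activation plus 3 SD, cut at about 130% in these data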;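 note: raw ratio to IFN-gamma control signal so 100% means no change and 0% no light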
# STAT1 blocker: STAT1 signaling inhibitors, primary screen, cell-based, HTS, luciferase reporter. NIH 3T3 STAT1-luciferase reporter, IFN-gamma, luminescence. inhibition, % at 5.5 µM. actives 0.35% (n = 200,000);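 active = inhibition above a set limit, the mean inhibition across all tested compounds plus 3 SD, cut at about 34% in these data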;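 note: 0% = IFN-gamma with DMSO and 100% = IFN-gamma with 300 µM nifuroxazide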
# STAT3 blocker: IL-6 driven STAT3 reporter inhibitors, primary screen, U3A cells, luciferase, luminescence, MLSCN library | IL-6 STAT3-luciferase reporter; host cell line lacks STAT1 | inhibition, % at 5.5 µM | actives 0.89% (n = 190,000);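 active = inhibition above the mean inhibition across all screened compounds plus 3 SD, cut at about 44% in these data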;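 note: 0% = DMSO only wells and 100% = 100 µM nifuroxazide control wells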
# NF-kB expr up: activators of NF-kB expression in neurons, primary screen, cell-based, HTS | human neuronal cells, NF-kB reporter expression; active compounds read high | fold change at 12.5 µM | actives 1.6% (n = 190,000) | AID 1239, 2008; in the data active = fold change above about 3.3
# APP 5'UTR act: activators of APP 5'UTR luciferase reporter, primary screen, SH-SY5Y cells. activation, % at 2 µM. SH-SY5Y APP 5'UTR luciferase reporter, luminescence; zero percent = DMSO vehicle wells. actives 1% (n = 190,000);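 active = activation above a set limit, based on mean plus 3 SD of controls, cut at about 140% in these data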
# STAT3 act: IL-6 driven STAT3 reporter potentiators, primary screen, U3A cells, luciferase, luminescence, MLSCN library. IL-6 STAT3-luciferase reporter; 100% = signal with IL-6 EC80 alone. activation (% of control), % at 5.6 µM. actives 0.91% (n = 190,000);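 active = activation above the screen-wide mean of compound activation plus 3 SD, cut at about 130% in these data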;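 note: 0% = background luminescence of wells with medium and substrate only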
#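 Material: human STAT1-deficient U3A cells with stable STAT3-luciferase reporter / Probe or stimulus: IL-6 stimulus at 33 ng/mL final / Schedule: 1 h compound pre-exposure, 6 h IL-6 stimulation, 37 °C / Technique: luminescence / Read-out basis: percent of IL-6-only median luminescence / Control set: IL-6-only high control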
# An asterisk follows results filed as active; x = no result given. Rows were chosen to be rich in hits. Some 4.9% of all compounds tested hit in one or more screens of this group.
SMILES,STAT1 act,STAT1 blocker,STAT3 blocker,NF-kB expr up,APP 5'UTR act,STAT3 act
COc1ccc(/C=C/C(=O)Nc2ccccc2C(F)(F)F)cc1,137*,-43,-13,0.91,19,111
CCOC(=O)c1c(NC(=O)CC(C)C)sc(C(C)=O)c1C,90,8,-2,5.9*,-14,105
Cc1cc2nn(-c3ccccc3)nc2cc1NC(=O)c1cccs1,143*,-47,-2,2.1,29,105
COc1ccc(-c2cc(-c3ccccc3O)[nH]n2)cc1,106,-6,19,7.1*,192*,86
COc1ccc(OC(=O)c2cccc([N+](=O)[O-])c2)c(C(=O)/C=C/c2cccs2)c1,102,-2,10,3.4*,-11,97
O=C(Cn1ccc(C(F)(F)F)n1)Nc1cccc(S(=O)(=O)N2CCCCC2)c1,98,1,8,0.95,-7,96
COc1cccc(Nc2ncnc3ccccc23)c1,117,-19,5,2.8,56,100
O=C1CC(c2ccccc2)Sc2nc3ccccc3n21 (configuration not stated),132*,-33,30,2.5,168*,80
Cc1nc2ccc(S(=O)(=O)NCC(=O)Nc3cccc(F)c3)cc2s1,97,2,6,1.2,23,98
O=C(O)c1ccc(-c2nc(-c3cccc(C(F)(F)F)c3)cs2)cc1,91,8,10,1.1,18,99
Cc1c(N=Nc2c(-c3ccc([N+](=O)[O-])cc3)[nH]n(C(N)=S)c2=O)cccc1[N+](=O)[O-],80,20,77*,0.69,-23,37
CCCOC(=O)c1ccc(NC(=O)c2ccoc2C)cc1,141*,-44,-4,3.5*,115,103
CCOc1ccc(C(=O)NC(=S)Nc2ccccc2N2CCOCC2)cc1Br,100,-1,5,0.54,8,98
O=C(O)/C=C/C(=O)NC1CCCCC1,102,-3,4,1,-10,99
O=C(Oc1ccc(-c2nccc(-c3ccccn3)n2)cc1)c1cccc(C(F)(F)F)c1,79,23,16,3.4*,33,89
CCC(=O)NC(=S)Nc1ccc2oc(-c3ccc(OC)cc3)nc2c1,125,-29,10,1.8,137*,98
COc1ccccc1NC(=S)NC1CCC(CC2CCC(NC(=S)Nc3ccccc3OC)CC2)CC1 (configuration not stated),102,-2,-12,1.1,-9,106
Cc1ccc(C)c(N(CC(=O)NC(C)(C)C)C(=O)CNC(=O)c2cccs2)c1,103,-3,8,0.95,1,98
COC(=O)c1cc(NC(=O)N2c3ccccc3Sc3ccccc32)cc(C(=O)OC)c1,87,14,-3,2.1,0,107
COC(c1ccccc1)c1nnc(CCC(=O)N(C)Cc2cccc(-n3cccn3)c2)o1 (configuration not stated),131*,-37,-4,2.4,39,108
O=C1COc2ccc(C(=O)COC(=O)c3cnc(Cl)c(Cl)c3)cc2N1,95,4,4,1.2,4,103
Cc1cc(C(=O)N2CCc3ccccc32)c2cc(F)ccc2n1,104,-5,-14,1.1,8,115
CC(CCc1ccccc1)NC(=O)COC(=O)c1cccs1 (configuration not stated),102,-3,0,2.4,6,104
COC(=O)[C@@H]1CCCN1C(=O)CCc1nnc(CCC2CCCCC2)o1,139*,-42,4,2.6,55,101
COc1ccc(NC(=O)/C=C/c2ccccc2)cn1,141*,-46,4,2.9,85,93
SMILES,STAT1 act,STAT1 blocker,STAT3 blocker,NF-kB expr up,APP 5'UTR act,STAT3 act
COc1ccc(C(=O)C(OC(=O)c2ccccc2)c2ccccc2)cc1 (configuration not stated),133*,-36,-22,1.5,42,125
CC(C)(C)NC(=O)CN(CCc1ccccc1)C(=O)c1csnn1,106,-8,6,1.1,11,97
CC(C)NC(=O)c1cc(-c2ccc(Br)cc2)on1,150*,-55,8,4.9*,115,93
COc1ccc(C(=O)Nc2ccc3c(c2)Cc2ccccc2-3)cc1,99,1,4,1.2,-8,103
O=C(COC(=O)/C=C/c1ccc(S(=O)(=O)N2CCc3ccccc32)cc1)NC1CCS(=O)(=O)C1 (configuration not stated),104,-6,-3,1,-7,110
CCOc1ncccc1C(=O)N1CCN(c2cc(Cl)ccc2C)CC1,102,-5,-5,2.2,-91,107
CCOCCCNC(=S)N1CCCC(c2nc3ccc(C)cc3[nH]2)C1 (configuration not stated),96,4,2,0.91,26,104
CC(C)(O)C#Cc1ccc(CN2CCN(Cc3ccsc3)C(CCO)C2)cc1 (configuration not stated),96,2,3,3.8*,-8,100
COc1cc2ccccc2cc1C(=O)OCC(=O)N1CCOCC1,101,-3,14,1.1,24,92
Cc1ccc(N=Nc2c(C)[nH]n(C(N)=S)c2=O)cc1C,113,-15,-24,4.8*,96,120
CC(C)(C)C(=O)NC(=S)Nc1sc2c(c1C(N)=O)CCC2,146*,-54,-3,2.1,46,107
Cc1csc(NC(=O)/C=C/c2ccco2)n1,147*,-52,9,2.8,88,92
O=C(O)c1ccc(N/N=C/c2ccc3c(c2)OCO3)cc1,13,93*,80*,0.66,-31,34
O=C(Nc1ccc(-c2cn3ccccc3n2)cc1)c1cccs1,134*,-37,20,2.2,136*,87
CC(=O)NC(=S)Nc1sc2c(c1C(N)=O)CCC(C)C2 (configuration not stated),132*,-37,5,3.5*,65,98
N#C/C(=C\c1ccc(OCc2ccc(C(=O)O)cc2)cc1)C(=O)N1CCOCC1,38,69*,89*,7*,-56,24
COc1cc(C(=O)NCCCNc2ccc([N+](=O)[O-])cc2)cc(OC)c1OC,98,2,-2,0.96,-2,100
CC(C)Cc1ccc(C(C)C(=O)OCC(=O)c2c[nH]c3ccccc23)cc1 (configuration not stated),93,9,-14,0.85,-7,113
COc1ccccc1-c1nn2c(C3COc4ccccc4O3)nnc2s1 (configuration not stated),102,-2,-36,1.1,-2,133*
CCOC(=O)N1CCN(C(=O)c2cn(CC)c3cc(N4CCN(C)CC4)c(F)cc3c2=O)CC1,99,0,4,1.3,5,101
CC(=O)Nc1cccc(C(=O)OCC(=O)NCc2ccc(F)cc2)c1,100,-1,0,1.4,-5,102
Nc1ccnc(Oc2ccc(F)cc2)c1,110,-11,10,1.9,1,95
CC(/C=C1\SC(=O)N(CCCC(=O)O)C1=O)=C\c1ccccc1,66,36*,84*,0.28,-79,31
